Data reported in ChEMBL document CHEMBL4311940, “Design, Synthesis, and Biological Evaluation of 4-Methyl Quinazoline Derivatives as Anticancer Agents Simultaneously Targeting Phosphoinositide 3-Kinases and Histone Deacetylases” (J Med Chem, 2019).
Activity calls are given as the source filed them. No cut-off for these calls is given here.

Key:
Histone deacetylase 1 = Histone deacetylase 1 (Homo sapiens, UniProt Q13547); experiment: Inhibition of recombinant C-terminal His/FLAG-tagged HDAC1 (unknown origin) expressed in baculovirus infected Sf9 insect cells using Ac-peptide as substrate preincubated for 15 mins followed by substrate addition and measured after 1 hr
Homo sapiens [1] = species: Homo sapiens; experiment: Selectivity ratio, ratio of IC50 for recombinant human N-terminal FLAG-tagged mTOR (1362 to end amino acids) to IC50 for recombinant human PI3Kalpha
Homo sapiens [2] = species: Homo sapiens; experiment: Selectivity ratio, ratio of IC50 for recombinant human N-terminal FLAG-tagged mTOR (1362 to end amino acids) to IC50 for recombinant human His-tagged PIK3CD/PIK3R1 expressed in baculovirus expression system
Homo sapiens [3] = species: Homo sapiens; experiment: Inhibition of PI3K in human HCT116 cells assessed as reduction in AKT phosphorylation at T308 residue at 0.02 to 0.5 uM after 16 hrs by Western blot analysis; assay type: cell-based
Method in brief: (§1)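 Immunoblot of HCT116 lysates (RIPA). 40 μg protein per lane on 10−12% SDS-PAGE, transferred to nitrocellulose, blocked 0.5 h in 5% milk/TBST. Primary antibodies 1:1000 overnight at 4 °C, secondary 1:1000 for 1 h, bands visualized by enhanced ECL.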

[4] = molecular target: Histone deacetylase (Homo sapiens) (UniProt Q13547+O15379+Q9UBN7+Q92769+Q9UQL6+Q8WUI4+Q9BY41+Q96DB2+P56524+Q9UKV0+Q969S8); experiment: Inhibition of HDAC in human HCT116 cells assessed as increase in acetylated histone H3 levels after 16 hrs by Western blot analysis; assay type: cell-based
Method in brief: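 HCT116 cells lysed in RIPA after washes in cold PBS. 40 μg protein run on 10−12% SDS-PAGE and transferred to nitrocellulose. Membrane blocked in 5% milk/TBST for 0.5 h, primary antibodies 1:1000 overnight at 4 °C, secondary 1:1000 for 1 h, ECL detection.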

[5] = Selectivity index, ratio of IC50 for human PBMC cells to IC50 for human HCT116 cells; assay type: toxicity; conditions: PBMC cells and HCT116 cells, read-out: Ratio IC50
Method in brief: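 Ratio of IC50s from the MTT assay: PBMC or LO2 cells versus HCT116. Cells seeded at 2000/well, attached overnight at 37 °C, treated 96 h, MTT 4 h, formazan dissolved in DMSO, A570.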

Homo sapiens [6] = species: Homo sapiens; experiment: Inhibition of PI3K in human HCT116 cells assessed as reduction in AKT phosphorylation at S473 residue at 0.5 to 5 uM after 16 hrs by Western blot analysis; assay type: cell-based; method in brief: as §1
[7] = molecular target: Phosphatidylinositol 4-phosphate 3-kinase C2 domain-containing subunit beta (Homo sapiens) (UniProt O00750); experiment: Binding affinity to wild-type human […] length PIK3C2B (M1 to L1634 residues) expressed in mammalian expression system assessed as residual binding level at 1 uM by Kinomescan method relative to control
Method in brief: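 Kinomescan binding screen at 1 μM across 97 kinases.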

Homo sapiens [8] = species: Homo sapiens; experiment: Inhibition of PI3K in human HCT116 cells assessed as reduction in AKT phosphorylation at T308 residue at 0.5 to 5 uM after 16 hrs by Western blot analysis; assay type: cell-based; method in brief: as §1
Homo sapiens [9] = species: Homo sapiens; experiment: Inhibition of HDAC/PI3K in human HCT116 cells assessed as increase in cleaved caspase-3 level at 0.5 to 5 uM after 16 hrs by Western blot analysis; assay type: cell-based; method in brief: as §1
[10] = Terminal half life in ICR mouse at 30 mg/kg, po measured after 0.083 to 24 hrs by LC/MS/MS analysis; assay type: ADME, organism-based; conditions: in vivo, read-out: beta t1/2 (converted)
Method in brief: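 Male-unspecified ICR mice, 3 per group iv (3 mg/kg in 10% DMSO/saline) and 5 per group po (30 mg/kg in 0.5% cmc/0.3% Tween 80). Blood sampled 0.033 (iv) or 0.083 (po) to 24 h. Plasma extracted with acetonitrile, analysed by LC/MS/MS; noncompartmental analysis.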

[11] = Half life in mouse liver microsomes preincubated for 5 mins followed by NADPH addition by LC/MS analysis; assay type: ADME, Microsome
Method in brief: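 Mouse liver microsomes (0.5 mg/mL protein) with compound preincubated 5 min at 37 °C, started with NADPH; quenched with acetonitrile at time points; LC/MS. T1/2 = 0.693/K from ln(concentration) vs time; Clint scaled with factor 3937.5.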

HCT-116 = experiment: Antitumor activity against human HCT116 cells xenografted in athymic nude BALB/c mouse assessed as tumor growth inhibition at 150 mpk, po measured 2 times every week relative to control; assay type: functional; conditions: HCT-116, po, read-out: TGI
Method in brief: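 Female BALB/c-nu/nu mice, 6–8 weeks, given 2 × 10^6 HCT116 cells in 0.2 mL saline s.c. right flank; randomized at 100–200 mm3. Daily oral dosing in 0.5% cmc with Tween 80; vehicle controls.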

[12] = Drug level in tumor of human HCT116 cells xenografted in athymic nude BALB/c mouse at 100 mpk, po by LC/MS/MS analysis; assay type: ADME, organism-based, Neoplasm; conditions: in vivo, 100 mg/kg
Method in brief: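 HCT116 xenografted nude mice given daily oral doses; tumor tissue sampled 1 h after final dose and compound level measured (ng/g).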

Mus musculus [13] = experiment: In vivo inhibition of HDAC in tumor of human HCT116 cells xenografted in athymic nude BALB/c mouse assessed as increase in acetylated histone-H3 expression by DAB staining based immunohistochemistry method; assay type: functional, organism-based
Method in brief: (§2)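 HCT116 xenograft tumors from treated and vehicle mice stained immunohistochemically for Ki67, acetyl-H3 and p-AKT(S473) (200×); integrated optical density quantified; mean ± SEM, n = 5−7, one-way ANOVA versus vehicle.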

Mus musculus [14] = experiment: In vivo inhibition of PI3K/HDAC in tumor of human HCT116 cells xenografted in athymic nude BALB/c mouse assessed as reduction in phosphorylated Ki67 expression by DAB staining based immunohistochemistry method; assay type: functional, organism-based; method in brief: as §2
HGC-27 [15] = experiment: Antitumor activity against human HGC27 cells xenografted in athymic nude BALB/c mouse assessed as tumor growth inhibition at 200 mpk, po measured 2 times every week; assay type: functional; conditions: HGC-27, po, read-out: TGI
Method in brief: (§3)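 HGC-27 xenograft: 2 × 10^6 cells in 0.2 mL saline s.c. right flank of female BALB/c-nu/nu mice (6–8 weeks); randomized at 100–200 mm3. Oral dosing in 0.5% cmc with Tween 80, intraperitoneal in saline; vehicle given orally daily.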

HGC-27 [16] = experiment: Antitumor activity against human HGC27 cells xenografted in athymic nude BALB/c mouse assessed as tumor growth inhibition at 30 mpk, ip measured 2 times every week; assay type: functional; conditions: HGC-27, ip, read-out: TGI; method in brief: as §3
[17] = Toxicity in athymic nude BALB/c mouse xenografted with human HGC27 cells assessed as reduction in body weight at 30 mpk, ip measured 2 times every week relative to control; assay type: organism-based; set-up: scale not given: the % may be the effect or the level left; conditions: in vivo, 30 mg/kg
Mus musculus [18] = experiment: In vivo inhibition of HDAC in tumor of human HGC27 cells xenografted in athymic nude BALB/c mouse assessed as increase in acetylated histone-H3 expression by DAB staining based immunohistochemistry method; assay type: functional, organism-based
Method in brief: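 HGC-27 xenograft tumors from treated and vehicle mice immunostained for Ki67, Ac-H3 and p-AKT(S473) (200×); integrated optical density analysed; mean ± SEM, n = 5−7, one-way ANOVA versus vehicle.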

Sequence of Phosphatidylinositol 4-phosphate 3-kinase C2 domain-containing subunit beta (Homo sapiens) (O00750 whole entry, the tested form may be a part): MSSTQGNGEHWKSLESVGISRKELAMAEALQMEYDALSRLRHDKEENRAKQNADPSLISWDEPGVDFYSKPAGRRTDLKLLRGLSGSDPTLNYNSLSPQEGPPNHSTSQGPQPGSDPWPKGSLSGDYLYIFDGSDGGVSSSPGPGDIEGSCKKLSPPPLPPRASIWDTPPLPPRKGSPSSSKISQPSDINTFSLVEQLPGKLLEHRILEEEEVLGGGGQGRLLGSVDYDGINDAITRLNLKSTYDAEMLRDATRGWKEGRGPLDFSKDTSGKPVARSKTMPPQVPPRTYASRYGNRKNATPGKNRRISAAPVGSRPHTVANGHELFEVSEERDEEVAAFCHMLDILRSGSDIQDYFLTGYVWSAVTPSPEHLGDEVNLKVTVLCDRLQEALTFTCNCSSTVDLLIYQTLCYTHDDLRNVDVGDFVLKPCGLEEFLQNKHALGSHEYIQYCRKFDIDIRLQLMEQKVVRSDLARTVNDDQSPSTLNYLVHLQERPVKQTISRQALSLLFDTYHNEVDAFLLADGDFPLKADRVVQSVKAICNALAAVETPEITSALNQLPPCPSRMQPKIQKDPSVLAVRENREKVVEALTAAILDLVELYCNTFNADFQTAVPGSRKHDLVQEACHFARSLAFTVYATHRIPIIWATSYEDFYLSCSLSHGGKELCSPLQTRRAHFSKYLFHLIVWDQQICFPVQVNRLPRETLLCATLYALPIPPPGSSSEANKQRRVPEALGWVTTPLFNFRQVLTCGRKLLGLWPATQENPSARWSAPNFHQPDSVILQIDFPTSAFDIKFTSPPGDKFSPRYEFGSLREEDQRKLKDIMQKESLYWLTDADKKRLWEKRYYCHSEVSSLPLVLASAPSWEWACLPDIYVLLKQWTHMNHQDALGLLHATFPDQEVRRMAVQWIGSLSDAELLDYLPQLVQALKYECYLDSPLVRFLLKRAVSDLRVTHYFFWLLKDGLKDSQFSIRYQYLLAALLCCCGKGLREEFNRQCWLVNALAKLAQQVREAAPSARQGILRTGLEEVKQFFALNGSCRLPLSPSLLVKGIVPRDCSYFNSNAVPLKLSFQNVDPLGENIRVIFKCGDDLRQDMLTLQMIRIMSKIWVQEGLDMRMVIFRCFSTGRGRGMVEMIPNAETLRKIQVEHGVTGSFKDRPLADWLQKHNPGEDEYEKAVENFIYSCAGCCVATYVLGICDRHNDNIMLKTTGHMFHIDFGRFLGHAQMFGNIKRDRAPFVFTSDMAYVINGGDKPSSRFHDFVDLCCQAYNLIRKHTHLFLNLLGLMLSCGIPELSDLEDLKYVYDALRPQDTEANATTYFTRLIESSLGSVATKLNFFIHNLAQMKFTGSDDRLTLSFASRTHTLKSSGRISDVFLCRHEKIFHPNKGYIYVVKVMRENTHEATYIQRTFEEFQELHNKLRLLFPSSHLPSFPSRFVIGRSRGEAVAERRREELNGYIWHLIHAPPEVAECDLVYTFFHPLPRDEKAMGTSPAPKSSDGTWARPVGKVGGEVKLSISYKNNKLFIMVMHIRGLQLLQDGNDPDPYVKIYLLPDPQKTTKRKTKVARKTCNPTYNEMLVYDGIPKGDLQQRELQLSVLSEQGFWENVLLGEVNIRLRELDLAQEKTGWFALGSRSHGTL
Sequence of Histone deacetylase 1 (Q13547 whole entry): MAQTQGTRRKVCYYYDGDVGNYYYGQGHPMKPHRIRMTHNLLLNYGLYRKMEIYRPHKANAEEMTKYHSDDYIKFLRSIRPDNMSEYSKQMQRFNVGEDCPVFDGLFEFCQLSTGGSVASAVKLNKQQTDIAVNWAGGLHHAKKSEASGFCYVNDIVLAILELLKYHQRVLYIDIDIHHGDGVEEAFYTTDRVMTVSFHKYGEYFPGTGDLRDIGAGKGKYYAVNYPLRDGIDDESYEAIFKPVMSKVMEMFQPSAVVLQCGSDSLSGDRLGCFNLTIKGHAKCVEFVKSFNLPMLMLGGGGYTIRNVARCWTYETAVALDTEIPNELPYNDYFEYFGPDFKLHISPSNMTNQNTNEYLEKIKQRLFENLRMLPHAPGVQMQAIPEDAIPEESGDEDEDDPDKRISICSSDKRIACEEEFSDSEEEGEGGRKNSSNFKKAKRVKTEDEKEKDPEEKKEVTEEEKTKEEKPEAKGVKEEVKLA

## COc1ccc(-c2cc(OCCN(C)c3ncc(C(=O)NO)cn3)c3ncnc(C)c3c2)cn1
Histone deacetylase 1
  IC50: 1.3 nM
Homo sapiens [1]
  Ratio IC50: > 27
Homo sapiens [2]
  Ratio IC50: > 27
Homo sapiens [3]
  inhibition: Active
[4]
  inhibition: Dose-dependent effect
[5]
  selectivity ratio: 8240

## COc1ncc(-c2cc(OCCCCCCC(=O)NO)c3ncnc(C)c3c2)cc1F
Homo sapiens [6]
  inhibition: Active
[7]
  Activity: 27%
Homo sapiens [8]
  inhibition: Active
Homo sapiens [9]
  inhibition: Active
[10]
  half-life: 124 min
[11]
  half-life: 24.6 min
HCT-116
  inhibition in vivo at 150 mg/kg: 45.8%
[12]
  Drug uptake: 72.7 ng/g
Mus musculus [13]
  inhibition: Dose-dependent effect
Mus musculus [14]
  inhibition: Dose-dependent effect
HGC-27 [15]
  inhibition in vivo at 200 mg/kg: 45.9%
HGC-27 [16]
  inhibition in vivo at 30 mg/kg: 62.6%
[17]
  Activity: 20%
Mus musculus [18]
  inhibition: Active
